13 compounds from ChEMBL document CHEMBL4400560, “Discovery and optimization of novel piperazines as potent inhibitors of fatty acid synthase (FASN)” (Bioorg Med Chem Lett, 2019) can be followed below.

pIC50: −log10 of the molar value. In brackets after ≈: the same amount, converted by molar mass.

Data set [1] can be described thus: Stability in mouse liver microsomes assessed as compound remaining after 30 mins. The following applies: read-out: Stability. The format is ADME, Microsome. In short, it runs like this: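 Mouse liver microsomes, 30-min incubation. Result expressed as percent of parent remaining.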
On the technique in general: Liver microsomes are vesicles of endoplasmic reticulum, rich in cytochrome P450 enzymes.

Data set [2] has as its target T1, Fatty acid synthase (Homo sapiens, UniProt P49327). Nature of the data set: Inhibition of full length recombinant human FASN using acetyl-CoA/malonyl-CoA as substrate preincubated for 60 mins followed by substrate addition and measured after 90 mins in presence of NADPH. Summed up: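 Full-length recombinant human FASN. CoA released is detected as a fluorescent conjugate with the coumarin maleimide CPM. IC50 is the mean of at least two separate runs.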

Data set [3] in a line: Intrinsic clearance in mouse liver microsomes. The format is ADME, Microsome. The following applies: read-out: CLH.
Data set [4] is described as follows: Intrinsic clearance in human liver microsomes. The format is ADME, Microsome. The settings on record: read-out: CLH.
A short description of data set [5]: Toxicity in mouse assessed as drug tolerability administered as single dose. The following applies: in vivo. In short, it runs like this: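 Mice received a single oral (PO) dose of 5 mg/kg and were watched for acute toxicity to judge tolerability. Female Balb/c nude mice were used for the fluorobenzoxazole analogues. Tolerability was expressed as whether the single dose was tolerated or as a maximum tolerated dose.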

Data set [6] can be described thus: Kinetic solubility of compound at pH 7.4. The data set is classed as physicochemical. The following applies: buffer, read-out: Kinetic_solubility. Summed up: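 Kinetic solubility measured at pH 7.4.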
The target in data set [7] is T1, Fatty acid synthase. Nature of the data set: Inhibition of FASN in human BT474 cells preincubated for 1 hr followed by [14C]-acetate addition and measured after 4 hrs by scintillation counting assay. The format is cell-based. Summed up: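 BT474 breast cancer cells given 14C-acetate, which cellular FASN incorporates via acetyl-CoA into newly made radiolabeled palmitate. IC50 for blocking this incorporation is the mean of at least two separate runs.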

Data set [8] can be described thus: AUC in mouse at mg/kg, po. The format is ADME, organism-based. Also noted: concentration or dose not given beside the values. The following applies: in vivo. In short, it runs like this:
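Mouse oral PK study at 5 mg/kg p.o., with plasma exposure taken as AUC0-8h.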

Data set [9] relates to PC-3. Nature of the data set: Antiproliferative activity against human PC3 cells after 96 hrs by MTT assay. The data set is classed as functional, cell-based. The settings on record: PC-3, 96 h. Summed up:
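PC3 prostate cancer cells grown in medium with 10% lipid-reduced serum, a condition in which growth depends on de novo lipogenesis, in the presence of inhibitor. Antiproliferative IC50 reported as the mean of at least two separate runs.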
Background: Formazan colour is commonly taken as a measure of viable cells.

T1 sequence (P49327 whole entry): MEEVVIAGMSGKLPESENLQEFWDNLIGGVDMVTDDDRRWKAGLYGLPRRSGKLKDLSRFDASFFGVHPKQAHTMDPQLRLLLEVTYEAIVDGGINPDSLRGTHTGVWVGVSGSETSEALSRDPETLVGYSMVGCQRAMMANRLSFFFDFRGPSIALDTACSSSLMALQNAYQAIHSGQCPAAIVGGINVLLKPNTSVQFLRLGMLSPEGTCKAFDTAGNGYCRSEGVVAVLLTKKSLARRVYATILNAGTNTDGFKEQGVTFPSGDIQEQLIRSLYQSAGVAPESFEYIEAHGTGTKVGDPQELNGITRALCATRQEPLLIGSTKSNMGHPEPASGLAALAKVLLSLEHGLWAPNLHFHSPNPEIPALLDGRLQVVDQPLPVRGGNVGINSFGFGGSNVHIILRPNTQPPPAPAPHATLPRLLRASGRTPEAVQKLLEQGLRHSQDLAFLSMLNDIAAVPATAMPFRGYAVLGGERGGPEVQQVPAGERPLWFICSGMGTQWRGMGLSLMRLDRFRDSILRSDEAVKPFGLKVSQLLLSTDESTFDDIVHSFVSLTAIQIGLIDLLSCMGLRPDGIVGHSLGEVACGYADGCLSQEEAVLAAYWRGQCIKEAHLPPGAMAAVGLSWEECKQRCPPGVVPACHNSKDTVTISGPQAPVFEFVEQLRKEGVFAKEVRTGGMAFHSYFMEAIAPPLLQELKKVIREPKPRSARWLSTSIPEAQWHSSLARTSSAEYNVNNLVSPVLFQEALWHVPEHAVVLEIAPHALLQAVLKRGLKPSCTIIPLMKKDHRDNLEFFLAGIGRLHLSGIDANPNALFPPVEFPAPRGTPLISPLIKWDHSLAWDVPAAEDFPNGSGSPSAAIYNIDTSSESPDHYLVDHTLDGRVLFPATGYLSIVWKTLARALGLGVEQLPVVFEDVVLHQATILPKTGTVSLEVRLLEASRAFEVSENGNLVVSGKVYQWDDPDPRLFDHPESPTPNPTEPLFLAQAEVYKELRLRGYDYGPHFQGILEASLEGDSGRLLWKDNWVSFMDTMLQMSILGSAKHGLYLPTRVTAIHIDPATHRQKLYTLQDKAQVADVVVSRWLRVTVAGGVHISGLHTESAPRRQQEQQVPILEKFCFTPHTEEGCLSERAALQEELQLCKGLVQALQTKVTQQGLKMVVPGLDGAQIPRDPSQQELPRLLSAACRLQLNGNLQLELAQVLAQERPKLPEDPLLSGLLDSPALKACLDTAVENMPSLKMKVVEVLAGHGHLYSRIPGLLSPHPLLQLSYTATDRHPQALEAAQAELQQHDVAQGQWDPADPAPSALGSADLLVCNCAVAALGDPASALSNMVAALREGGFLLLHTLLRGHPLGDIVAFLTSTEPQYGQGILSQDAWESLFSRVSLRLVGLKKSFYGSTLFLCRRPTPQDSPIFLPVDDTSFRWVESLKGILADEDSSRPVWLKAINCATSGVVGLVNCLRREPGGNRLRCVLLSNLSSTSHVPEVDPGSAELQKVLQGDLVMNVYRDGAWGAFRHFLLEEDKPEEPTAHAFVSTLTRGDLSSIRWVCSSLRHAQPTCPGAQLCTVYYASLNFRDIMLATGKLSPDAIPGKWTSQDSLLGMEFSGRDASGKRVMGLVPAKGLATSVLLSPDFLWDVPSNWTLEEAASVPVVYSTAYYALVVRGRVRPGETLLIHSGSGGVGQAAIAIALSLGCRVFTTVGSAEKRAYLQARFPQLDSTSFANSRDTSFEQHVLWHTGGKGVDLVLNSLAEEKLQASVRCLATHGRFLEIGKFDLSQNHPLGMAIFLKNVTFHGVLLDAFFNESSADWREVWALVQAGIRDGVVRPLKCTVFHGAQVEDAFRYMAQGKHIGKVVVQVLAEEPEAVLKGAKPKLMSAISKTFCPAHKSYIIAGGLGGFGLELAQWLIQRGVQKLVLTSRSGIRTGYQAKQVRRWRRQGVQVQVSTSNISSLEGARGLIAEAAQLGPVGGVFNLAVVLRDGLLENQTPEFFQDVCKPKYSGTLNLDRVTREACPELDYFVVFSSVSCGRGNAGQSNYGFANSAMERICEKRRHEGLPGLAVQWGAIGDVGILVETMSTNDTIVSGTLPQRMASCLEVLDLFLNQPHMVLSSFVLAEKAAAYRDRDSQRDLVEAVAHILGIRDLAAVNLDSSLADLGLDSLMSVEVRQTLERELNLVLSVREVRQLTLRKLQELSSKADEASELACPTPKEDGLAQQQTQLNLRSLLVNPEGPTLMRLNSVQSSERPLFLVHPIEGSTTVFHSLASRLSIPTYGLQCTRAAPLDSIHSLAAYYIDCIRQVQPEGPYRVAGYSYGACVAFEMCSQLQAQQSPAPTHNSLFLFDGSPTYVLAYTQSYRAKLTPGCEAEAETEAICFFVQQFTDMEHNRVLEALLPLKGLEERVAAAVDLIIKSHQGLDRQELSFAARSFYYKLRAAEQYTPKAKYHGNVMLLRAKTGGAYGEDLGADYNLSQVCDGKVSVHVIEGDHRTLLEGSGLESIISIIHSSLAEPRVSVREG

For the compound `CC(C)(O)C(=O)N1CCN(C(=O)c2ccc(-c3ccccc3)cc2)CC1`, in [1], the remaining at 0.5 h was 99%. Further, the pIC50 in data set [2] is 4.46.

In the case of `COc1ccc(-c2ccc(C(=O)N3CCN(C(=O)C4(O)CC4)CC3)cc2)c(Cl)c1`, the pIC50 in [2] was 5.51.

`O=C(c1ccc(-c2nc3ccccc3o2)cc1)N1CCN(C(=O)C2(O)CC2)CC1`: the remaining at 0.5 h in [1] was determined as 109%. Also, the microsomal CLint in data set [3] and in [4] was 7 µL/min/mg each time. In addition, the pIC50 in data set [2] is 7.27; in data set [7], 7.00; in [9], 7.82. Further, in [5], the MTD is under 5 mg/kg. Besides, the solubility kinetic in [6] came out at 83 µM (≈ 32.5 µg/mL). The AUC in [8] turned out to be 28.7 µM·h.

Turning to `O=C(c1ccc(-c2nc3cc(Cl)ccc3o2)cc1)N1CCN(C(=O)C2(O)CC2)CC1`, the remaining at 0.5 h in data set [1] worked out at 85%. Also, the pIC50 in data set [2] is 7.16; in data set [7], 6.87; in [9] it was 7.31. Moreover, the solubility kinetic in data set [6] was 6 µM (≈ 2.56 µg/mL).

For the compound `Cn1ccc2cc(-c3ccc(C(=O)N4CCN(C(=O)C5(O)CC5)CC4)cc3)ccc21`, the remaining at 0.5 h in data set [1] stood at 81%. For the same compound, the pIC50 in data set [2] was 7.92; in [7], 7.72. Further, the solubility kinetic in data set [6] was found to be 3 µM (≈ 1.21 µg/mL).

`O=C(c1ccc(-c2ccccc2)cc1)N1CCN(C(=O)[C@@H]2CCCO2)CC1`: in data set [1], the remaining at 0.5 h amounted to 65%. In addition, the pIC50 in [2] is at most 4.30.

With `O=C(c1ccc(-c2ccc3ocnc3c2)cc1)N1CCN(C(=O)C2(O)CC2)CC1`, the remaining at 0.5 h in data set [1] is 60%. Further, the results for the negative logarithm of the IC50 (pIC50) in data set [2], in [7] and in [9] were 6.85, 6.59 and 6.85, respectively. The solubility kinetic in data set [6] came to 92 µM (≈ 36 µg/mL).

On to `O=C(c1ccc(-c2ccccc2)cc1)N1CCN(C(=O)C2(O)CCCC2)CC1`, for which the pIC50 in [2] is under 4.30.

In the case of `O=C(c1ccc(-c2cc(Cl)ccc2F)cc1)N1CCN(C(=O)C2(O)CC2)CC1`, in data set [1], the remaining at 0.5 h stood at 66%. Also, the pIC50 in data set [2] was 6.96; in data set [7], 6.80; in data set [9], 6.86. Also, in data set [6], the solubility kinetic worked out at 43 µM (≈ 17.3 µg/mL).

As for `O=C(c1ccc(-c2nc3ccccc3s2)cc1)N1CCN(C(=O)C2(O)CC2)CC1`, the remaining at 0.5 h in data set [1] amounted to 84%. Also, the pIC50 in data set [2] was 7.24; in [7] it was 7.17; in [9], 6.67. Besides, the solubility kinetic in data set [6] worked out at 18 µM (≈ 7.33 µg/mL).

Turning to `O=C(c1ccc(-c2ccc3[nH]ccc3c2)cc1)N1CCN(C(=O)C2(O)CC2)CC1`, the remaining at 0.5 h in [1] stood at 55%. The pIC50 in [2] is 7.80; in [7] it was 7.74; in [9], 8.40. Further, the solubility kinetic in [6] came to 60 µM (≈ 23.4 µg/mL).

`O=C(c1ccc(-c2cnc3cccnc3c2)cc1)N1CCN(C(=O)C2(O)CC2)CC1`: the remaining at 0.5 h in data set [1] stood at 89%. Moreover, the pIC50 in data set [2] is under 5.30; in data set [7], under 3.90. For the same compound, the solubility kinetic in data set [6] was found to be 95 µM (≈ 38.2 µg/mL).

In the case of `O=C(c1ccc(-c2ccc(F)cc2Cl)cc1)N1CCN(C(=O)C2(O)CC2)CC1`, in [1], the remaining at 0.5 h came out at 69%. The negative-log IC50 (pIC50) in data set [2] is 6.51; in data set [7] it was 5.30. Moreover, the solubility kinetic in data set [6] is 67 µM (≈ 27 µg/mL).

Broadly, the pIC50 is the IC50 on a negative log10 scale, so that one unit is a factor of ten. Broadly, the MTD is the largest dose that counted as tolerated. The AUC is the area under the concentration-time curve, a measure of exposure.
